Hits are enriched below; roughly 0.74% of the tested compounds scored in any of these assays.
RGS8-Gao – modulates binding of RGS8 to human Galphao; P09471; multiplexed bead flow cytometry; actives lie on both sides; response (percent of control binding), % at 10 µM; 220,000 compounds, 0.34% hits; AID 1423; in the data active means response below about 60% or above about 140%; inactive means in between;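 further: Galphao activated as the GDP aluminium fluoride complex binding bead-coupled RGS8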
Biofilm kill mix – mixture kills Candida albicans biofilm cells. C. albicans biofilm persisters + clotrimazole, fluorescence viability; primary screen in compound mixtures of four per well. inhibition, % at 7.6 µM. 120,000 compounds, 0.02% hits;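 active means inhibition above 30.3% in the primary screen of four-compound pools, then above 30% when the compound was retested; inconclusive means passed the primary limit but could not be retested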;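 further: compounds exposed to preformed 24 h biofilms for 48 h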
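Probe or stimulus – Clotrimazole 50 µg/mL co-treatment · System – C. albicans biofilms · Schedule – 24 h biofilm formation, then 48 h compound exposure, 37 °C · Evaluation – percent inhibition of biofilm viability · Technique – 2-h Alamar Blue fluorescence, 535/590 nm excitation/emission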
RGS4-Gao reg – modulates binding of RGS4 to human Galphao; P09471; Multiplexed bead flow cytometry; actives lie on both sides; binding response (% of control), % at 10 µM; 220,000 compounds, 0.33% hits; AID 1415; in the data active means binding response below about 49% or above about 150%; inactive means in between;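 further: fluorescent Galphao activated with aluminum fluoride binding bead-coupled RGS4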
RGS16-Gao HTS – modulates binding between human RGS16 and Galphao; O15492+P09471; bead-based flow cytometry RGS16-Galphao binding, fluorescence; actives lie on both sides; binding response (% of control), % at 10 µM; 220,000 compounds, 0.38% hits; AID 1441;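 further: Galphao activated by GDP with aluminum fluoride before binding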
RGS7-Gao – human RGS7-Galphao interaction regulation. binding response (% of control), % at 10 µM. AID 1439. 220,000 compounds, 0.35% hits. Multiplexed bead flow cytometry, RGS7-Galphao binding; actives lie on both sides; in the data active means binding response below about 49% or above about 150%; inconclusive means no clear call, values can overlap the other calls; inactive means in between;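 further: fluorescent Galphao held in activated GDP-AlF4 state binding bead-coupled RGS7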
RGS4-Gao HTS – RGS4-Galphao interaction regulator (human); shares compounds with RGS16-Gao HTS; multiplexed bead flow cytometry, RGS–Galpha-o binding; RGS4–Galpha-o binding response, % at 10 µM; 1,600 compounds, 99% hits; AID 1504;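 further: fluorescently labeled Galpha-o bound to GDP with aluminium fluoride binding biotinylated RGS beads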
Avidin counter – interferes with biotinylated probe binding to avidin beads. shares compounds with RGS16-Gao HTS. streptavidin beads, fluorescein-biotin binding, flow cytometry. inhibition, % at 10 µM. 1,700 tested, under 10 active;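 active means inhibition above 50%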;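 further: median green fluorescence of gated singlet beads compared with DMSO control wells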
RGS8-Gao single – RGS8-Galphao interaction regulation, single point confirmation; shares compounds with RGS16-Gao HTS; bead-based flow cytometry RGS8-Galphao binding, fluorescence; actives lie on both sides; binding response (% of control), % at 10 µM; 1,700 compounds, 3% hits; AID 1836; in the data active means binding response below about 72% or above about 130%; inactive means in between;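 further: Galphao activated as GDP AlF4 complex before binding bead RGS8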
RGS7-Gao single – confirmation of regulators of human RGS7-Galphao interaction | shares compounds with RGS16-Gao HTS | bead-based flow cytometry RGS7-Galphao binding; actives lie on both sides | response (percent of control binding), % at 10 µM | 1,700 compounds, 7.8% hits; in the data active means response below about 75% or above about 130%; inactive means in between;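 further: fluorescent Galphao activated with GDP and aluminum fluoride binding bead-coupled RGS7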
RGS16-Gao conf – RGS16-Galphao interaction regulation, single point confirmation; bead-based flow cytometry, RGS16-Galphao binding; actives lie on both sides; AID 1838; 1,700 compounds, 4% hits; response (% of control binding), % at 10 µM; shares compounds with RGS16-Gao HTS; in the data active means response below about 74% or above about 130%; inactive means in between;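 further: Galphao activated as the GDP aluminium fluoride complex binding bead-coupled RGS16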
RGS4-Gao confirm – RGS4-Galphao interaction regulation, single point confirmation | shares compounds with RGS16-Gao HTS | RGS4-Galphao binding, multiplexed bead flow cytometry; actives lie on both sides | binding response (% of control), % at 10 µM | 1,700 compounds, 4% hits | AID 1840; in the data active means binding response below about 74% or above about 130%; inactive means in between
RGS19-Gao single – RGS19-Galphao interaction regulation, single point confirmation; shares compounds with RGS16-Gao HTS; bead-based flow cytometry RGS19-Galphao binding; actives lie on both sides; response (percent of control binding), % at 10 µM; 1,700 compounds, 5% hits; AID 1841; in the data active means response below about 50% or above about 160%; inactive means in between
Target sequence (P09471 whole entry, looked up): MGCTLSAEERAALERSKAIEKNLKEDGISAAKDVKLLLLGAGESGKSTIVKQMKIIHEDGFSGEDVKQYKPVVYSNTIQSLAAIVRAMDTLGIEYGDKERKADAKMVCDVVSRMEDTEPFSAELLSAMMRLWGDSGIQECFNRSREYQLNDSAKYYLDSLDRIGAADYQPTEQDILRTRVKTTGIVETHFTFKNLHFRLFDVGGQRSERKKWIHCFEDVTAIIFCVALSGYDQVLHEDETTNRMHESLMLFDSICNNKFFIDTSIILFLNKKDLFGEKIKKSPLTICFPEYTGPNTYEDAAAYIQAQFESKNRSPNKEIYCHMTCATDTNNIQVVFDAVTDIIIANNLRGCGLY
Target sequence (P49795 whole entry, looked up): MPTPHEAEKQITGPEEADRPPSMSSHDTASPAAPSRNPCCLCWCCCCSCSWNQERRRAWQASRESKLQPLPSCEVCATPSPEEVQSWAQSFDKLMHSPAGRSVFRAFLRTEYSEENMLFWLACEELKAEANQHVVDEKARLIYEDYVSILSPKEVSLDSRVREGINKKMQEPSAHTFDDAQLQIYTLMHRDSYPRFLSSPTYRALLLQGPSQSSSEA
Numbers stand for hits; - = inactive; ? = inconclusive; . = no result shown; [ ] = remark or other dose. Unless noted, how the calls were made is not given here.

SMILES	RGS8-Gao	Biofilm kill mix	RGS4-Gao reg	RGS16-Gao HTS	RGS7-Gao	RGS4-Gao HTS	Avidin counter	RGS8-Gao single	RGS7-Gao single	RGS16-Gao conf	RGS4-Gao confirm	RGS19-Gao single
COc1cc(C2C=C(c3cccs3)Nc3ncnn32)cc(OC)c1OC (stereo not drawn)	-	-	-	-	-	.	.	.	.	.	.	.
O=C1C(=O)N(Cc2ccccc2)C(=O)N1CCOc1ccccc1	58	-	-	-	-	56	-	-	-	-	-	-
Cc1ccc(N=Nc2ccc(O)c3ncccc23)cc1	-	-	-	10	-	68	-	-	-	-	-	-
O=C(CN1CCN(c2ccccc2O)CC1)NCCCc1ccccc1	-	-	-	-	-	.	.	.	.	.	.	.
Cn1c(SCC(=O)N2CCCC2=O)nc2ccccc21	13	-	19	9.5	?	.	-	-	-	-	-	-
CCN(CC)c1ccc(N2C(=O)/C(=C\c3cccs3)SC2=S)cc1	.	.	.	.	.	.	-	-	-	-	-	-
COc1ccccc1OCCCCOc1ccccc1C(C)=O	15	-	18	6.0	7.4	.	-	-	-	-	-	-
O=C(Oc1cc(Cl)cc(Cl)c1)c1cnc2n(c1=O)CCS2	-	-	-	-	?	.	.	.	.	.	.	.
CCn1nnnc1NCc1ccc(N2CCCC2)cc1	-	.	35	-	-	.	-	-	-	-	-	-
COc1ccc(CCNC(=O)COC(=O)c2cc(OC)c(OC)cc2OC)cc1OC	173.8[activator]	-	172.5[activator]	199.1[activator]	172.0[activator]	.	-	-	-	-	-	-
O=[N+]([O-])c1ccc(-c2cn3c(n2)CCC3)cc1	-	-	-	-	?	.	.	.	.	.	.	.
Cn1c(N2CCCC2)nc2c1c(=O)n(Cc1ccc(Cl)cc1)c(=O)n2C	.	.	.	.	.	.	-	-	-	-	-	-
Cc1cc[n+]2n1CC(O)C2 (stereo not drawn)	.	-	.	.	.	.	-	-	-	-	-	-
Cc1ccc(N=Nc2ccc(O)c3ncccc23)cc1C	-	-	-	-	-	.	.	.	.	.	.	.
COc1cc(/C=N/Nc2nc3ccccc3s2)cc([N+](=O)[O-])c1O	.	-	.	.	.	.	-	-	-	-	-	-
CCOC(=O)c1c(NC(=O)CSc2nnc(C)o2)sc(C)c1C	-	-	-	-	?	.	.	.	.	.	.	.
Cc1cc(-c2n[nH]c(=S)n2Cc2ccco2)n(C)n1	-	-	-	10	-	90	-	-	-	-	-	-
CC12C(=O)N(c3nccs3)C(=O)C1C1C=CC2C1 (stereo not drawn)	.	.	.	.	.	.	-	-	-	-	-	-
CCCCOCP(=O)(CCCC)COCCCC	31.6	.	23.7	-	24.6	.	-	-	-	-	-	-
O=C(CNC(=O)/C(=C\c1ccc(F)cc1)NC(=O)c1ccccc1)OCc1ccccc1	-	.	-	-	172.4[activator]	124.5	.	.	.	.	.	.
O=C(Nc1cccc(F)c1)N1CCCC(CNS(=O)(=O)Cc2ccccc2)C1 (stereo not drawn)	-	-	-	-	-	.	.	.	.	.	.	.

Bioassay records: PubChem BioAssay, several laboratories
